Data: PubChem BioAssay
Calls of active or inactive are those of the source. Cut-off read from the data, not from the text of the source, unless noted: active = inhibition above about 30%; inactive = the rest.

Key:
[1] = reducers of endogenous Her2 protein level, primary screen, SKBR3 breast tumor cells, AlphaScreen, ATP viability (AID 461;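 active = Her2 level under about 52% in both replicate screens, with viability over 70% of control, limit read from the data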;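 for Her2 level: lower value means less Her2 protein in the cells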;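 for viability: percent of carrier control wells set as 100% viability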); conditions: 18-24 h, measured here: SKBR3 viability, ATP luminescence, at 10 µM
[2] = molecular target: Receptor tyrosine-protein kinase erbB-2 (Homo sapiens) (UniProt P04626); assay: as above; conditions: 18-24 h, at 10 µM, stronger effect = lower value
[3] = SK-BR-3 cell growth inhibitors, pilot screen, 24 h, human (AID 572;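 active = viability at or below 10% of carrier control in both of two separate runs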;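 note: compound exposure lasted between 18 and 24 h rather than exactly 24 h; 100% = carrier-treated control wells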); conditions: SK-BR-3 viability, CellTiter-Glo luminescence, at 10 µM, stronger effect = lower value
[4] = HUVEC growth inhibition – cell-based, human, primary screen (AID 575;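 active = viability at or below 30% in both replicate assays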;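 note: 100% = median of untreated cell wells with 0.1% DMSO on each plate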); conditions: HUVEC proliferation, CellTiter-Glo luminescence, 72 h; at 10 µM; stronger effect = lower value
Procedure, shortened: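 Timing: 72 h treatment at 37 °C; material: HUVEC primary cells; technique: CellTiter-Glo luminescence measuring cellular ATP; controls: vehicle and MePR control wells; measure: percent of median DMSO-control luminescence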

[5] = growth inhibitors of H69AR lung tumor, primary screen, human, duplicate replicates (AID 580;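 active = viability at or under a set limit in both replicates, limit being median viability minus 3 SD, cut at about 48% in these data, passing the limit was not always enough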;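 note: 100% = mean luminescence of untreated wells and 0% = no signal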); conditions: H69AR lung tumor cells viability, ATP luminescence, 72 h; at 10 µM; stronger effect = lower value
[6] = reversal of MRP1-mediated doxorubicin resistance, pilot screen, H69AR cells, doxorubicin co-treatment (AID 601;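 active = viability loss from added drug above about 55%, and viability with drug at most 40%, in both replicates, limit read from the data, passing the limit was not always enough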); conditions: CellTiter-Glo, 72 h, at 10 µM; for differential viability (reversal): stronger effect = higher value
[7] = 384-well plate pilot, post-Golgi transport modulator project, inhibition of yeast transport mutant growth (AID 636; in the data active = inhibition above about 31%); conditions: absorbance 615 nm, about 18 h, stronger effect = higher value
[8] = growth suppression of yeast trafficking mutant, preliminary HTS, modulators of trafficking downstream of Golgi apparatus project, 1536-format plate, OD 615 nm (AID 637); conditions: yeast transport mutant growth, absorbance 615 nm, 18 h; stronger effect = higher value
[9] = H69AR cells + 2 uM doxorubicin, measured here: viability with 2 uM doxorubicin, stronger effect = lower value
[10] = H69AR cells, compound alone cytotoxicity

Sequence of Receptor tyrosine-protein kinase erbB-2 (Homo sapiens) (P04626 whole entry, looked up): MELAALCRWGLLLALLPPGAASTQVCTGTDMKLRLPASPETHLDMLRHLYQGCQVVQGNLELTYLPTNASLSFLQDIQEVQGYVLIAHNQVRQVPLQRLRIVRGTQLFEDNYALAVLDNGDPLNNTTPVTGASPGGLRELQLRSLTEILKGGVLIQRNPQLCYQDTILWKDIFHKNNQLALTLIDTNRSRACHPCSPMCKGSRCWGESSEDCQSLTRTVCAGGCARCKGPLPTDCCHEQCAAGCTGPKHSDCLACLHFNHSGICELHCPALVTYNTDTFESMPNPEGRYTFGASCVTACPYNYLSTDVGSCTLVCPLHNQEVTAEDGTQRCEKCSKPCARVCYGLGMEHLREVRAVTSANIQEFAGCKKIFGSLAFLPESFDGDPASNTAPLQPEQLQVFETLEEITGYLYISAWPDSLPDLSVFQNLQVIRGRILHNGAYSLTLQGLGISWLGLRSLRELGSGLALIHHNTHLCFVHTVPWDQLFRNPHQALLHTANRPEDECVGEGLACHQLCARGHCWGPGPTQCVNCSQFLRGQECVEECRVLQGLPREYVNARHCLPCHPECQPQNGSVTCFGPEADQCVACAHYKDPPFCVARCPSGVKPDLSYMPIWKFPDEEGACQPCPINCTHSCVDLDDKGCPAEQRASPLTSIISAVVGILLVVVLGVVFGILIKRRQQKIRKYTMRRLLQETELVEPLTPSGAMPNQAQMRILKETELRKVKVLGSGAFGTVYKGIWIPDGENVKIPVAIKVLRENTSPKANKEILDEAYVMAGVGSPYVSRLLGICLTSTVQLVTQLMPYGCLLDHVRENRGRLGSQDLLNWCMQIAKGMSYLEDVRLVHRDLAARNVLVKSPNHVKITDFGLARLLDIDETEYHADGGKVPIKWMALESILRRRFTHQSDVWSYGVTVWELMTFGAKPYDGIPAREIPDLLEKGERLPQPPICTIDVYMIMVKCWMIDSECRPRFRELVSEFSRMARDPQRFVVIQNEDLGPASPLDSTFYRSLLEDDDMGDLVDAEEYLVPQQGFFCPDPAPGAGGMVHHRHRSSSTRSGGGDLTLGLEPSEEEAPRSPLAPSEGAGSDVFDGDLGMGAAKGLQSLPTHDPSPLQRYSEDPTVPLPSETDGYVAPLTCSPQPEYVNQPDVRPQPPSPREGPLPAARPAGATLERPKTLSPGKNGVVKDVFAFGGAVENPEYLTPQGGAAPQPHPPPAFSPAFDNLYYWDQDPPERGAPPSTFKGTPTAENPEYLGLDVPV

For `O=c1cc(NCc2ccccc2)nc2n1CCCS2`, the viability [1] was 103%, the Her2 level [2] was 98% (inactive) and the viability [3] was 103% (inactive). For the same molecule, the viability [4] was 104% (inactive), the viability [5] was 92.1% (inactive) and the differential viability (reversal) ([6]; H69AR cells + 2 uM doxorubicin) was 0.29% (inactive). For the same molecule, the viability [6, 9] was 91.8%, the viability [6, 10] was 92.1% and the inhibition [7] was -3.68% (inactive). For the same molecule, the inhibition [8] was -5.71% (inactive).

In the case of `O=C(CN1CCCCCC1)OCCN=C1NS(=O)(=O)c2ccccc21`, the viability [1] is reported as 108%, the Her2 level [2] is reported as 96.5% (inactive) and the viability [3] is reported as 108% (inactive). For the same molecule, the viability [4] was 88.1% (inactive), the viability [5] was 113% (inactive) and the differential viability (reversal) ([6]; H69AR cells + 2 uM doxorubicin) was 22.9% (inactive). For the same molecule, the viability [6, 9] was 89.8%, the viability [6, 10] was 113% and the inhibition [7] was -2.21% (inactive). For the same molecule, the inhibition [8] was -6.51% (inactive).

In the case of `COCCn1c(CN2CCN(c3cccc(Cl)c3)CC2)nc2c1c(=O)n(C)c(=O)n2C`, the viability [1] is reported as 85%, the Her2 level [2] is reported as 85% (inactive) and the viability [3] is reported as 85% (inactive). The viability [4] was 64.7% (inactive), the viability [5] was 72.9% (inactive) and the differential viability (reversal) ([6]; H69AR cells + 2 uM doxorubicin) was 17.6% (inactive). The viability [6, 9] was 55.4%, the viability [6, 10] was 72.9% and the inhibition [7] was -5.87% (inactive). For the same molecule, the inhibition [8] was 1.83% (inactive).

With `CCn1c(COc2cccc3ccccc23)nnc1SCC(N)=O` the viability [1] was 96%, the Her2 level [2] was 75% (inactive) and the viability [3] was 96% (inactive). The viability [4] was 91% (inactive), the viability [5] was 91.1% (inactive) and the differential viability (reversal) ([6]; H69AR cells + 2 uM doxorubicin) was 13% (inactive). For the same molecule, the viability [6, 9] was 78.2%, the viability [6, 10] was 91.1% and the inhibition [7] was -4.21% (inactive). The inhibition [8] was 0.18% (inactive).

In the case of `CC(C)OC(=O)C(CC(=O)O)NCc1ccccc1` (stereo not given), the viability [1] is reported as 98%, the Her2 level [2] is reported as 91.5% (inactive) and the viability [3] is reported as 98% (inactive). For the same molecule, the viability [4] was 97.5% (inactive), the viability [5] was 91.6% (inactive) and the differential viability (reversal) ([6]; H69AR cells + 2 uM doxorubicin) was 3.69% (inactive). The viability [6, 9] was 88%, the viability [6, 10] was 91.6% and the inhibition [7] was -2.63% (inactive). The inhibition [8] was -1.29% (inactive).

For `C=CCn1c(SCC(=O)NCCCC)nc2scc(-c3ccco3)c2c1=O`, the viability [1] was 91.5%, the Her2 level [2] was 75.5% (inactive) and the viability [3] was 91.5% (inactive). For the same molecule, the viability [4] was 95.4% (inactive), the viability [5] was 88.8% (inactive) and the differential viability (reversal) ([6]; H69AR cells + 2 uM doxorubicin) was 2.11% (inactive). The viability [6, 9] was 86.7%, the viability [6, 10] was 88.8% and the inhibition [7] was 0.13% (inactive). For the same molecule, the inhibition [8] was -1.48% (inactive).

In the case of `COc1ccc(OCC(O)Cn2c(Br)nc3c2c(=O)[nH]c(=O)n3C)cc1` (stereo not given), the viability [1] is reported as 84%, the Her2 level [2] is reported as 72% (inactive) and the viability [3] is reported as 84% (inactive). For the same molecule, the viability [4] was 62.8% (inactive), the viability [5] was 28.5% (active) and the differential viability (reversal) ([6]; H69AR cells + 2 uM doxorubicin) was -28.6% (inactive). The viability [6, 9] was 57.1%, the viability [6, 10] was 28.5% and the inhibition [7] was -4.4% (inactive). The inhibition [8] was 10.7% (inactive).

With `CCn1c(=O)n(CC(=O)N(C)Cc2ccccc2)c(=O)c2ccccc21` the viability [1] was 110%, the Her2 level [2] was 93.5% (inactive) and the viability [3] was 110% (inactive). The viability [4] was 75.7% (inactive), the viability [5] was 91.8% (inactive) and the differential viability (reversal) ([6]; H69AR cells + 2 uM doxorubicin) was 1.03% (inactive). The viability [6, 9] was 90.8%, the viability [6, 10] was 91.8% and the inhibition [7] was 1.18% (inactive). The inhibition [8] was -0.48% (inactive).

With `Cc1cc(NC(=O)CCOc2ccccc2)no1` the viability [1] was 85.5%, the Her2 level [2] was 96.5% (inactive) and the viability [3] was 85.5% (inactive). The viability [4] was 87% (inactive), the viability [5] was 88.6% (inactive) and the differential viability (reversal) ([6]; H69AR cells + 2 uM doxorubicin) was 2.89% (inactive). The viability [6, 9] was 85.7%, the viability [6, 10] was 88.6% and the inhibition [7] was -2.34% (inactive). For the same molecule, the inhibition [8] was 1% (inactive).

For `Cc1ccc(C(C)n2cc(C(=O)NCCN3CCN(C)CC3)nn2)cc1` (stereo not given), the viability [1] was 106%, the Her2 level [2] was 94% (inactive) and the viability [3] was 106% (inactive). The viability [4] was 93.5% (inactive), the viability [5] was 86.1% (inactive) and the differential viability (reversal) ([6]; H69AR cells + 2 uM doxorubicin) was -5% (inactive). The viability [6, 9] was 91.1%, the viability [6, 10] was 86.1% and the inhibition [7] was -2.21% (inactive). The inhibition [8] was -6.19% (inactive).

In the case of `O=C(c1ccc2c(c1)OCCO2)C1CCN(C(=O)c2ccc(F)cc2)CC1`, the viability [1] is reported as 102%, the Her2 level [2] is reported as 111% (inactive) and the viability [3] is reported as 102% (inactive). The viability [4] was 93.7% (inactive), the viability [5] was 83.8% (inactive) and the differential viability (reversal) ([6]; H69AR cells + 2 uM doxorubicin) was -16.2% (inactive). For the same molecule, the viability [6, 9] was 99.9%, the viability [6, 10] was 83.8% and the inhibition [7] was -6.35% (inactive). The inhibition [8] was -3.11% (inactive).

In the case of `O=C(OCCCCN1C(=O)c2ccccc2C1=O)c1n[nH]c2ccccc12`, the viability [1] is reported as 92.5%, the Her2 level [2] is reported as 86% (inactive) and the viability [3] is reported as 92.5% (inactive). The viability [4] was 76.4% (inactive), the viability [5] was 101% (inactive) and the differential viability (reversal) ([6]; H69AR cells + 2 uM doxorubicin) was 6.39% (inactive). For the same molecule, the viability [6, 9] was 94.9%, the viability [6, 10] was 101% and the inhibition [7] was -7.67% (inactive). The inhibition [8] was 4.29% (inactive).

In the case of `COc1cc(-c2c(C#N)c(N)nc3c2CCCC3)cc(OC)c1OC`, the viability [1] is reported as 89%, the Her2 level [2] is reported as 72% (inactive) and the viability [3] is reported as 89% (inactive). The viability [4] was 74.2% (inactive), the viability [5] was 76.4% (inactive) and the differential viability (reversal) ([6]; H69AR cells + 2 uM doxorubicin) was -9.71% (inactive). For the same molecule, the viability [6, 9] was 86.1%, the viability [6, 10] was 76.4% and the inhibition [7] was -2.63% (inactive). For the same molecule, the inhibition [8] was 3.39% (inactive).

For `COC(=O)c1ccccc1NC(=O)CSc1nnc(-c2ccncc2)o1`, the viability [1] was 98%, the Her2 level [2] was 81.5% (inactive) and the viability [3] was 98% (inactive). The viability [4] was 103% (inactive), the viability [5] was 101% (inactive) and the differential viability (reversal) ([6]; H69AR cells + 2 uM doxorubicin) was 8.3% (inactive). The viability [6, 9] was 92.4%, the viability [6, 10] was 101% and the inhibition [7] was -4.67% (inactive). The inhibition [8] was 0.95% (inactive).
